The list is not random: actives were taken first. Their share in the collection is about 3.4%.
TRPN1 ag – activates the zebrafish TRPN1 channel; HEK293 zebrafish TRPN1-YFP, Fluo-8 calcium fluorescence; 100% = response to 87 µM carbachol; activation, % at 3 µM; hit rate 0.18% among 220,000;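 active = activation above its plate's cutoff, the mean activation of test wells on that plate plus 3 SD, cut at about 19% in these data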;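 also: 0% = DMSO alone and 100% = 87 µM carbachol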
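Material – zebrafish TRPN1-YFP in HEK293 cells · Doses – 3 µM single point · Schedule – dye 1 h 37 °C plus 30 min RT · Signal – Fluo-8 calcium fluorescence, excitation 470-495 nm, emission 515-575 nm · Read-out – % activation versus carbachol response · Control set – carbachol high, DMSO low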
TAAR1 ag – human TAAR1 agonism. CHO RD-HGA16 TAAR1, Fluo-8 calcium fluorescence; vehicle wells 0%, saturating PEA agonist 100%. activation, % at 3 µM. hit rate 0.99% among 360,000;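 active = activation above the mean activation of all test compounds in the run plus 3 SD, cut at about 38% in these data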
Target sequence (Q96RJ0 whole entry, looked up): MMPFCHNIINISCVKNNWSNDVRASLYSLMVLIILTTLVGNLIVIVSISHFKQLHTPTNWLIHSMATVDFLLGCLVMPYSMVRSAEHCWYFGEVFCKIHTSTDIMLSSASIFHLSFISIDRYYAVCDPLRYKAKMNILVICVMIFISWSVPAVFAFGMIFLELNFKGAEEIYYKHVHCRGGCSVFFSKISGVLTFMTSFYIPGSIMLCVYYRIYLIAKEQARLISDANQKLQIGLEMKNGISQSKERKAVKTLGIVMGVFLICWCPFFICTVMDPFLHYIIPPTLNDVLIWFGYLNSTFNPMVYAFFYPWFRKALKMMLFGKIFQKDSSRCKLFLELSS
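Benchmarks: low control DMSO, high control PEA (EC100); System: CHO RD-HGA16 cells carrying human TAAR1 plus Gα16; Detection: Fluo-8 fluorescence, 5 s baseline then 140 s kinetic read; Schedule: 17-24 h plating, Fluo-8 75 min 37 °C, 30 min RT; Read-out basis: % activation from peak over basal fluorescence ratio, DMSO-to-PEA scaled.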
GPR7 antagonist – human neuropeptides B/W receptor 1 antagonism; AID 1861; hit rate 1.1% among 290,000; inhibition, % at 4.4 µM; GPR7-expressing cells, fluorescence antagonist assay; P48145; in the data active = inhibition above about 16%, passing the limit was not always enough;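 also: cells stimulated with the agonist NPW; 0% = agonist with vehicle and 100% = vehicle without agonist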
Target sequence (P48145 whole entry, looked up): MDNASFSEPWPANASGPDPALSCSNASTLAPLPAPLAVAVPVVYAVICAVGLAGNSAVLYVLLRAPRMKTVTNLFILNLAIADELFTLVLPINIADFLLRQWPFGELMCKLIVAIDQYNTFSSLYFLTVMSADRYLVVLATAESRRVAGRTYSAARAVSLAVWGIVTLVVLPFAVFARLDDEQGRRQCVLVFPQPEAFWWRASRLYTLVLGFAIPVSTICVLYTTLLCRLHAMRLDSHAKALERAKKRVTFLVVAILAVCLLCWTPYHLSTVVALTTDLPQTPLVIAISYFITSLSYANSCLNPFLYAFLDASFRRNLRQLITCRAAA
TAAR1 antagonist – human TAAR1 antagonism | CHO RD-HGA16 TAAR1, Fluo-8 calcium fluorescence, antagonist | inhibition, % at 3 µM | hit rate 1.5% among 360,000;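 active = inhibition above a per-plate cutoff, the mean inhibition of test compounds on that plate plus 3 SD, cut at about 49% in these data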;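 also: 0% = DMSO plus EC80 beta-PEA response and 100% = DMSO alone without agonist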
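Test system: hTAAR1-expressing CHO RD-HGA16 cells, Gα16-coupled; Probe or stimulus: EC80 β-phenethylamine stimulus; Compound dosing: single nominal final test compound concentration of 3 µM; Timing: 140 s kinetic read after compound, 140 s after agonist; Signal: Fluo-8 calcium-sensitive fluorescence; Measure: % inhibition of agonist calcium response; Controls: DMSO and EC80 PEA controls.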
TRPML3 ag – human mucolipin-3 channel agonism. Q8TDD5. HEK293 TRPML3-YFP, Fluo-8 calcium fluorescence; 100% = the carbachol control signal. activation, % at 3 µM. hit rate 0.29% among 220,000. AID 1448;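 active = activation above its plate's cutoff, the mean activation of the plate's test wells plus 3 SD, cut at about 12% in these data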;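 also: 0% = DMSO only wells and 100% = carbachol wells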
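Test system: TRPML3-YFP stable HEK293 cells. Doses: single point at 3 µM. Incubation: dye loading 1 h 37 °C then 30 min ambient, 125 s read. Signal: Fluo-8 calcium dye fluorescence, ex 470-495, em 515-575 nm. Measure: percent activation from peak-to-basal fluorescence ratio, scaled between DMSO and carbachol.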
LANA-H2B inh – blocks KSHV LANA binding to histone H2A/H2B | Q9QR71 | cell-free LANA-H2A/H2B peptide, fluorescence polarization | inhibition, % (concentration not given with the values) | hit rate 0.6% among 320,000 | AID 2629; in the data active = inhibition mostly above about 10%, no sharp cut-off; inactive = mostly below about 6.7%
TAAR1 ag conf – human TAAR1 agonism, confirmed. shares compounds with TAAR1 ag. CHO RD-HGA16 TAAR1, Fluo-8 calcium fluorescence; scaled: DMSO 0%, maximal phenethylamine 100%. hit rate 82% among 2,400. activation, % at 3 µM;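 active = activation above a cutoff set at the run's mean compound activation plus 3 SD, cut at about 39% in these data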
Ga16 nonsel ag – nonselective agonism, TAAR1 counter-screen. shares compounds with TAAR1 ag. CHO-Ga16 parental, Fluo-8 calcium fluorescence; normalized to maximal ATP response, DMSO zero. activation, % at 3 µM. hit rate 50% among 2,400. AID 651787;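 active = activation above the run cutoff, the mean activation over all tested wells plus 3 SD, cut at about 12% in these data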;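 also: 0% = DMSO wells and 100% = maximal ATP response on the peak over basal ratio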
TAAR1 desensitize – human TAAR1 agonist that also desensitizes the receptor | shares compounds with TAAR1 ag | CHO RD-HGA16 hTAAR1, Fluo-8 calcium, beta-PEA response inhibition | inhibition, % at 3 µM | hit rate 46% among 2,400;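 active = inhibition above the run cutoff, the mean inhibition of all test compounds plus 3 SD, cut at about 49% in these data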;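 also: beta-PEA stimulus applied at its EC80; loss of beta-PEA calcium signal after compound pretreatment read as receptor desensitization; 0% = DMSO with beta-PEA at EC80 and 100% = DMSO alone without agonist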
Ga16 antag count – counter-screen for TAAR1 agonists: nonselective Ga16 antagonists. shares compounds with TAAR1 ag. inhibition, % at 3 µM. CHO-Ga16 ATP-induced calcium, Fluo-8 fluorescence. AID 651952. hit rate 39% among 2,400;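 active = inhibition above the plate's mean compound inhibition plus 3 SD, computed per plate, cut at about 22% in these data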;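 also: 0% = EC80 ATP with DMSO and 100% = DMSO wells without ATP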
Starred values were filed as active, the others as inactive; · = no result shown.

SMILES	TRPN1 ag	TAAR1 ag	GPR7 antagonist	TAAR1 antagonist	TRPML3 ag	LANA-H2B inh	TAAR1 ag conf	Ga16 nonsel ag	TAAR1 desensitize	Ga16 antag count
COc1ccc(C=O)cc1COc1ccc2c(c1)OCO2	·	-2.1	·	-2.7	·	·	·	·	·	·
COc1ccc(CN2C(=O)CN(S(C)(=O)=O)CC2(C)C(=O)NCc2ccccc2)cc1OC (centres undefined)	·	1.7	·	4.0	·	·	·	·	·	·
Cc1ccc(S(=O)(=O)NC(CC(C)C)C(=O)NCCCn2nc(C)cc2C)cc1 (centres undefined)	·	3.9	·	11.3	·	-9.6	·	·	·	·
COc1cc2cc[n+](Cc3ccc([N+](=O)[O-])cc3)cc2cc1OC	·	-0.2	-1.8	4.5	·	1.3	·	·	·	·
COc1cc(CN2CCc3ccccc3C2)cc([N+](=O)[O-])c1O	·	97.9*	-9.7	58.8*	·	1.5	98.2*	0.8	77.2*	-5.6
CCN=C1NC(c2ccc(Cl)cc2)C(C(=O)OC)=C(C)N1Cc1cccc(C(F)(F)F)c1 (centres undefined)	·	56.4*	·	74.3*	·	·	65.4*	34.9*	81.6*	59.1*
CN(CC(=O)Nc1ccccc1N1CCOCC1)S(=O)(=O)c1ccc(F)cc1	2.1	12.6	8.3	8.2	0.7	0.7	·	·	·	·
C[C@H](NC(=O)C[C@@H]1C=C[C@@H](NC(=O)CN2CCOCC2)[C@@H](CO)O1)c1ccccc1	·	4.5	·	-5.3	·	·	·	·	·	·
O=C(O)c1cc(-c2cccs2)nn1-c1ccccc1	-0.3	0.2	-17.9	-13.3	0.6	4.6	·	·	·	·
O=C(c1nc2ccccn2c1CNCC1OCCc2ccccc21)N1CCOCC1 (centres undefined)	0.7	·	-11.6	·	0.3	-5.0	·	3.4	·	12.6
COc1ccc2c(Cl)c(C(=O)N/N=C/c3ccncc3)sc2c1	·	71.5*	-2.4	48.7*	·	3.8	5.2	2.9	16.3	5.8
OCc1ccccc1SSc1ccccc1CO	·	58.0*	·	-4.0	·	-3.1	31.7	19.3*	7.0	4.5
Nc1ccn([C@@H]2O[C@H](C(=O)NCc3ccc4c(c3)OCO4)[C@@H](O)[C@H]2O)c(=O)n1	·	1.3	·	-17.1	·	·	·	·	·	·
CCCCn1c(O)c(N=Nc2ccccc2O)c2ccccc21	·	17.0	·	36.2	·	1.3	·	·	·	·
COc1ccc2cc(C(c3nnnn3C(C)(C)C)N3CCc4ccccc4C3)c(=O)[nH]c2c1 (centres undefined)	1.4	·	-12.9	·	1.0	-5.1	·	·	·	·
CCCCCCc1ccc(-c2ccc(C#N)cc2)cc1	·	0.8	·	-17.7	·	·	·	·	·	·
Clc1ccc(-c2ccc(C=Nc3ccc(N4CCOCC4)cc3)o2)c(Cl)c1	0.0	30.3	-4.2	-24.8	0.0	-1.8	·	·	·	·
O=C(CN1C(=O)C2CCCCC2C1=O)Nc1nc(-c2ccc(F)cc2)cs1 (centres undefined)	·	20.9	·	36.2	·	-0.9	·	·	·	·
Cc1ccc(C)c(NC(=O)Cc2nc(CCl)cs2)c1	0.3	-1.6	3.8	2.1	0.2	-5.4	·	·	·	·
O=C(NCc1ccc(Cl)cc1)c1ccc(Cn2cc(C(F)(F)F)ccc2=O)cc1	1.2	65.5*	5.5	29.5	1.5	0.9	22.1	24.4*	27.9	25.9*
Cc1cccnc1N=O	·	0.2	·	-18.1	·	·	·	·	·	·
CCN1CCN(C(c2nnnn2Cc2ccc3c(c2)OCO3)C(C)C)CC1 (centres undefined)	-1.1	1.0	2.3	3.8	0.4	-2.2	·	·	·	·
CC1(c2ccc(OC(F)F)cc2)NC(=O)N(/N=C/c2c(O)ccc3ccccc23)C1=O (centres undefined)	0.0	63.8*	-7.0	53.5*	0.3	-3.6	68.1*	47.7*	72.6*	59.2*
Cc1cc(C)cc(OCC(=O)Nc2ccc3c4c(cccc24)CC3)c1	-1.3	101.7*	3.6	81.2*	-0.4	1.7	33.8	0.4	21.4	1.2
CCCCNC(=O)c1nc(-c2cccnc2OC)oc1-c1ccc(Cl)cc1	·	1.2	·	-17.7	·	·	·	·	·	·
SMILES	TRPN1 ag	TAAR1 ag	GPR7 antagonist	TAAR1 antagonist	TRPML3 ag	LANA-H2B inh	TAAR1 ag conf	Ga16 nonsel ag	TAAR1 desensitize	Ga16 antag count
O=C(Nc1cc(S(=O)(=O)N2CCCC2)ccc1Cl)c1cc(F)c(F)c(F)c1F	·	0.5	·	-14.8	·	6.1	·	·	·	·
CC1CN(C(NC(=O)C(C)(C)C)C(Cl)(Cl)Cl)CC(C)O1 (centres undefined)	0.1	65.0*	-7.4	18.8	0.6	-5.8	85.0*	3.0	30.5	-1.6
CCOC(=O)N1CCC(NC(=O)c2cnn3c(C(F)(F)F)cc(-c4cccc(OC)c4)nc23)CC1	·	71.2*	·	1.8	·	-0.5	2.8	4.0	19.1	15.9
Cc1ccc(CNC(=O)c2oc3ccc(S(=O)(=O)N4CCOCC4)cc3c2C)cc1	1.4	25.5	-0.3	46.9	0.0	-1.1	·	·	·	·
Cc1cccc(CSC(=N)N)c1	0.6	66.7*	5.2	40.2	0.3	-2.2	93.4*	5.4	67.6*	5.6
COc1ccc2[nH]c(=O)c(C(c3nnnn3CC3CCCO3)N3CCc4ccccc4C3)cc2c1 (centres undefined)	1.2	61.1*	-7.5	8.6	0.0	-6.5	54.8*	6.0	15.1	20.7
COCCn1nnnc1CN(CCc1ccccc1)Cc1cc2cc(OC)ccc2[nH]c1=O	-0.2	82.6*	2.3	38.9	-0.2	5.2	79.4*	8.5	47.8	12.7
CCOc1cc(/C=C2/C(=O)NN(c3cccc(Cl)c3)C2=O)ccc1O	·	52.8*	-12.5	-13.1	·	-6.7	61.7*	17.5*	16.7	10.7
CC1(C)CC(=O)C(C(C2=C(O)CC(C)(C)CC2=O)c2ccc(Br)s2)C(=O)C1 (centres undefined)	0.1	50.8*	-4.5	19.5	0.8	3.7	22.4	34.2*	42.1	26.5*
CCOC(=O)N[C@H](C(=O)N1CCC[C@H]1C(=O)NCCc1ccccc1Cl)C1CCCCC1	·	61.0*	·	75.4*	·	·	85.8*	-0.5	95.5*	-2.0
Cc1ccc(S(=O)(=O)N2CCOCC2)cc1C(=O)OCCOc1cccc(Cl)c1	·	0.3	·	1.4	·	-0.1	·	·	·	·

Assay outcomes deposited in PubChem by several laboratories.
